Laboratory results from ChEMBL document CHEMBL1949521, “Discovery of CC-930, an orally active anti-fibrotic JNK inhibitor” (Bioorg Med Chem Lett, 2012).

Key:
[1] = molecular target: Mitogen-activated protein kinase 14 (Homo sapiens, UniProt Q16539); test: Inhibition of p38alpha using myelin basic protein as substrate preincubated for 15 mins prior ATP addition measured after 60 mins by scintillation counting
[2] = molecular target: Mitogen-activated protein kinase 8 (Homo sapiens, UniProt P45983); test: Inhibition of hexa-His-tagged JNK1 expressed in baculoviral system using GST-tagged c-Jun as substrate preincubated for 15 mins prior ATP addition measured after 60 mins by scintillation counting
[3] = molecular target: c-Jun N-terminal kinase, JNK (Homo sapiens, UniProt P45983+P53779+P45984); test: Inhibition of JNK-mediated GST tagged c-Jun phosphorylation in human Jurkat T cells compound treated for 30 mins prior anisomycin stimulation measured after 40 mins by fluorescence spectrophotometry; format: cell-based
[4] = Oral bioavailability in rat; format: ADME, organism-based; conditions: in vivo
[5] = Oral bioavailability in dog at 10 mg/kg; format: ADME, organism-based, Canis lupus familiaris; conditions: in vivo
Procedure, shortened: (§1)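 Oral dose of 10 mg/kg given as a suspension in aqueous 0.5% CMC/0.25% Tween 80. Plasma AUC, Cmax and Tmax were taken from the oral arm. Bioavailability was derived against the intravenous arm in the same species.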

Rattus norvegicus = test: Antiinflammatory activity in CD rat assessed as inhibition of LPS-stimulated TNFalpha production at 30 mg/kg, po administered 1 hr prior LPS challenge measured after 90 mins by ELISA; format: functional
Procedure, shortened: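 Acute PK-PD model in rats: compound given by oral gavage at 10 or 30 mg/kg, then lipopolysaccharide injected, and plasma TNF-alpha release measured.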

[6] = AUC in po dosed rat; format: ADME, organism-based; conditions: plasma
[7] = Clearance in rat at 2 mg/kg, iv; format: ADME, organism-based; design: dose 2 mg/kg, route intravenous; conditions: in vivo
Procedure, shortened: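 Rats dosed intravenously at 2 mg/kg in a solution of 5% DMA and 30% PEG 400.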

[8] = AUC in rat at 10 mg/kg, po; format: ADME, organism-based; design: dose 10 mg/kg, route oral; conditions: plasma; procedure, shortened: as §1

Chain of Mitogen-activated protein kinase 8 (P45983 whole entry): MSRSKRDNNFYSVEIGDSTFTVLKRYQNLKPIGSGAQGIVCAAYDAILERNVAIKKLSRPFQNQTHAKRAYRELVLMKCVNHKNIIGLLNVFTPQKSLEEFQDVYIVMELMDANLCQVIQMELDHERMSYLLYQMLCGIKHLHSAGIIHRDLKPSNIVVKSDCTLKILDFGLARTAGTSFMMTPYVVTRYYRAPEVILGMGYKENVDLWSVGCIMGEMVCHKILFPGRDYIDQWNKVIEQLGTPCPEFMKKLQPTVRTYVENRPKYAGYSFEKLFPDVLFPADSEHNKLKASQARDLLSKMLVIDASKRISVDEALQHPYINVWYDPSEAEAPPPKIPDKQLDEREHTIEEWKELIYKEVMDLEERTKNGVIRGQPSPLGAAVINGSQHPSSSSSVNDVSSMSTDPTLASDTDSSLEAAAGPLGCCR
Chain of Mitogen-activated protein kinase 14 (Q16539 whole entry): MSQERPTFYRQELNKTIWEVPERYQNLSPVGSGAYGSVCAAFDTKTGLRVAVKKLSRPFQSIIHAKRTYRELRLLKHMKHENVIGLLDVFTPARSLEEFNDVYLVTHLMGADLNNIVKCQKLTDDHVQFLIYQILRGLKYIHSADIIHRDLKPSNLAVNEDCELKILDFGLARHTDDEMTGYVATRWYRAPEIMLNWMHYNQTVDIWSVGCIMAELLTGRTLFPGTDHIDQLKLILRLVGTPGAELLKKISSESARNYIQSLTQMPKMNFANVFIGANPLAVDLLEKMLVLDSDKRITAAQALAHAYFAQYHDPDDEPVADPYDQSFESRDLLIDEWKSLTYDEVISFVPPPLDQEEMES

IC50 [1]	IC50 [2]	IC50 [3]	bioavailability [4]	bioavailability [5]	AUC [6]	clearance [7]	AUC [8]	SMILES	inhibition in vivo at 30 mg/kg (Rattus norvegicus)
6200 nM	79 nM	200 nM	42%	20%	4.7 µM·h	31 mL/min/kg	–	CC(C)Nc1ncc2nc(Nc3c(F)cc(F)cc3F)n([C@H]3CC[C@@H](C(=O)NC4CC4)CC3)c2n1	92%
980 nM	320 nM	1700 nM	–	–	–	–	–	CC(C)(O)[C@H]1CC[C@H](Nc2ncc3nc(Nc4ccc(F)cc4F)n(C4CCOCC4)c3n2)CC1	–
> 3000 nM	540 nM	1600 nM	–	–	–	–	–	CCO[C@H]1CC[C@H](Nc2ncc3nc(Nc4ccc(F)cc4F)n(C4CCOCC4)c3n2)CC1	–
–	–	–	8%	–	–	66 mL/min/kg	0.36 µM·h	N[C@H]1CC[C@H](Nc2ncc3nc(Nc4ccc(F)cc4F)n(C4CCCC4)c3n2)CC1	–
